# JMJD2C inh = inhibitors of GASC-1 histone demethylase, primary screen, biochemical, fluorescence, DELFIA europium. Lysine-specific demethylase 4C (Homo sapiens), Q9H3R0. GST-JMJD2C(1-420) H3K9me3 demethylation. inhibition, % at 2.35 µM. actives 0.069% (n = 330,000);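 active = more than half of a compound's replicate wells show inhibition beyond 50%, single wells judged on their own value; inconclusive = some, but no more than half, of replicates pass 50% inhibition; inactive = no replicate passes 50% inhibition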;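 note: signal counts dimethyl H3K9 product captured on neutravidin plate; 0% = median of DMSO wells and 100% = 0.3 times that DMSO median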
# Target sequence (Q9H3R0 1-420 limits assumed): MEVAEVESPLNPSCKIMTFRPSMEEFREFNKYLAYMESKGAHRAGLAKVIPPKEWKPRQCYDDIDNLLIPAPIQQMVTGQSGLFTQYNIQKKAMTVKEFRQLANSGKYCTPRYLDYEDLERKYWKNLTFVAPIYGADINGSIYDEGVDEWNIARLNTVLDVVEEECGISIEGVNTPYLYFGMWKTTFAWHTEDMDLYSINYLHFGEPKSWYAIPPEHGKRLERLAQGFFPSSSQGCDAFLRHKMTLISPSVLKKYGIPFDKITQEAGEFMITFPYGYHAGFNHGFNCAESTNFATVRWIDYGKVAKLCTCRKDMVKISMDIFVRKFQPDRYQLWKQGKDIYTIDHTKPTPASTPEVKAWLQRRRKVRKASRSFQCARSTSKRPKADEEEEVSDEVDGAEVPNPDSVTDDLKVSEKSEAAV
# NR2E3 ag-1 = NR2E3 agonists in two-hybrid cells, primary screen, cell-based, luminescence, CHO-S, Gal4-NCOR/VP16-NR2E3; luciferase; inhibition of corepressor binding, % at 3.98 µM; AID 602229, 2012; Photoreceptor-specific nuclear receptor (Homo sapiens), Q9Y5X4; actives 0.35% (n = 360,000);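 active = inhibition above the mean of all tested compounds plus 3 SD, cut at about 70% in these data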;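 note: 0% = DMSO with NR2E3 transfected cells and 100% = cells lacking NR2E3 construct; higher means lower luciferase signal from less NR2E3 corepressor binding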
# GalR3 antagonist = GalR3 antagonists in HEK293 cells, primary screen, cell-based, fluorescence readout; Galanin receptor type 3 (Homo sapiens), O60755; inhibition, % at 3 µM; actives 0.44% (n = 360,000); HEK293 GalR3-CNG cAMP membrane potential fluorescence; galR3 body fused to GalR1 C-terminus;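 active = inhibition above the screen-wide average plus 3 SD, cut at about 13% in these data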;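 note: forskolin and galanin both at EC90 stimulate the cells; cAMP rise reported by CNG channel membrane potential dye signal; 0% = forskolin plus galanin with DMSO and 100% = forskolin alone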
# Target sequence (O60755 1-299 limits assumed): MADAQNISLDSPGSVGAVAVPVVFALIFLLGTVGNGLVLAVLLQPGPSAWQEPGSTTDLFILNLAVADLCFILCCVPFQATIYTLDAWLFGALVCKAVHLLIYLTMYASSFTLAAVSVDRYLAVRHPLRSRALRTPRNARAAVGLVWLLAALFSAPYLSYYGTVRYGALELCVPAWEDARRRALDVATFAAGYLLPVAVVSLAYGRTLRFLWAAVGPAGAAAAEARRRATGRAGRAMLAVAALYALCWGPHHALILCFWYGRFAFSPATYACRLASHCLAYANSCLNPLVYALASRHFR
# 697 NFkB inh = inhibitors of PMA/ionomycin-induced NF-kB reporter, 697 cells, primary screen, B-cell NF-kB inhibitor project, cell-based, luminescence, uHTS; 697 B-cell NF-kB luciferase reporter, 16 h; inhibition, % at 4 µM; actives 0.33% (n = 330,000); AID 435022, 2010; in the data active = inhibition above about 35%
# Jurkat NFkB inh = inhibitors of induced NF-kB luciferase reporter, primary screen, TCR NF-kB activation inhibitor project, cell-based, luminescence, uHTS; Jurkat, PMA/ionomycin-induced NF-kB luciferase reporter; inhibition, % at 4 µM; actives 0.53% (n = 330,000); in the data active = inhibition above about 50%
# NR2E3 ag-2 = inhibitors of NR2E3-RetCOR corepressor binding, primary screen, NR2E3 agonist project, biochemical, TR-FRET, GST-NR2E3, biotin-RetCOR. actives 0.12% (n = 320,000). inhibition of corepressor binding, % at 4.78 µM. Photoreceptor-specific nuclear receptor (Homo sapiens), Q9Y5X4. 1536-well. AID 2300, 2010;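 active = percent inhibition above the cutoff of mean plus 3 SD of all tested compounds, set per screening campaign, cut at about 20% in these data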;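 note: 0% = DMSO wells and 100% = biotin wells as full block of FRET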
#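 Material: NR2E3–RetCOR corepressor complex | Quantity: 1.35 nM GST-tagged NR2E3 final | Schedule: 5 h at 4 °C | Replication: Singlicate compound wells | Reagent: RetCOR corepressor, biotinylated, 7 nM | Controls: Biotin wells as high control, 0.6% DMSO wells as low control | Signal: TR-FRET, Eu(K)-anti-GST donor, streptavidin-D2 acceptor, ex 340, em 617/671 nm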
# NR2E3 ag confirm = NR2E3 agonist confirmation in cells, cell-based, luminescence, CHO-S two-hybrid. shares compounds with NR2E3 ag-1. CHO-S mammalian two-hybrid NR2E3-NCOR, luciferase luminescence. inhibition, % at 3.98 µM. actives 51% (n = 2,300). AID 624378, 2012;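 active = average inhibition above a cutoff equal to the mean inhibition of all tested compounds plus one SD, cut at about 70% in these data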;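 note: 0% = DMSO in NR2E3 cells and 100% = DMSO in cells lacking NR2E3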
# VP16 counter = GAL4-VP16 reporter modulators, confirmation, counter-screen for NR2E3 agonist project, cell-based, luminescence, CHO-S, high throughput; shares compounds with NR2E3 ag-1; CHO-S GAL4-VP16 luciferase reporter; inhibition, % at 3.98 µM; actives 29% (n = 2,300); AID 624379, 2012;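 active = mean inhibition above a cutoff equal to the average over all tested compounds plus one standard deviation, cut at about 70% in these data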;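 note: luciferase from a UAS reporter driven by GAL4-VP16 transactivation; 0% = DMSO with VP16-transfected cells and 100% = DMSO with cells lacking VP16; higher means less reporter light so more repression of VP16 activity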
# Starred values were filed as active, the others as inactive; ? = inconclusive; . = no result given. In the library only some 1.5% were active in any assay of this set; here they are far more common.
SMILES,JMJD2C inh,NR2E3 ag-1,GalR3 antagonist,697 NFkB inh,Jurkat NFkB inh,NR2E3 ag-2,NR2E3 ag confirm,VP16 counter
COc1ccc(/C(C)=N/NC(=S)NCc2ccco2)cc1,2.4,47.5,-5.5,-11.2,-7.6,-1.3,3.6,-9.8
CCOC(=O)C1(C)/C(=N/Nc2ccccc2Cl)C(=O)C(=O)N1c1ccccc1 (configuration not stated),-7.2,-30.4,1.8,-7.4,-1.8,-0.5,.,.
S=C(NCc1ccc(Cl)cc1)Nc1ccncc1,-1.5,99.9*,5.7,-41.8,30.8,1.2,84.1*,81.0*
O=C1N/C(=C\c2ccccc2)c2ccccc21,6.3,-80.4,-7.6,-38.7,14.2,2.9,.,.
C=C(C)C1CCC2(C(=O)O)CCC3(C)C(CCC4C5(C)C(C=O)C(O)C(C)(C)C5CCC43C)C12 (configuration not stated),-10.7,75.7*,-8.5,-6.3,1.6,0.1,57.0,18.0
Cc1ccc(CNC(=O)c2ccc(-n3cccc3)cc2)cc1,-14.2,-6.3,-1.0,.,.,.,.,.
O=C1CN(C(=O)COc2cccc(F)c2)c2ccccc2N1,-3.1,.,-4.6,21.7,2.4,-0.4,.,.
Nc1ccccc1C(=O)NCC1(c2ccccc2)CCCC1,69.2,-9.5,-0.6,-21.1,-13.7,2.4,.,.
CN1/C(=C\C(=O)C[n+]2cccc(Br)c2)C(C)(C)c2ccccc21,-5.4,-4.8,-11.3,22.4,41.9,-2.1,.,.
Cc1ccc([C@H]2C(C(=O)O)=CC[C@@H](c3ccc(Cl)c(Cl)c3)N2S(=O)(=O)c2ccc(C)cc2)cc1,.,66.6,-7.2,13.9,5.7,.,37.3,26.8
COc1ccccc1C(=O)N1CCN(CCNC(=O)C(=O)Nc2ccc(Br)c(C)c2)CC1,-3.0,49.4,-2.9,-20.8,6.1,8.1,39.0,35.7
NS(=O)(=O)c1ccc(CCNC(=O)C(=O)NCC2OCCN2S(=O)(=O)c2ccc(F)cc2)cc1 (configuration not stated),-10.9,5.8,-8.9,10.0,-7.9,2.0,.,.
O=C1CCC(/C=C/c2ccccc2)=NN1Cc1ccc(F)cc1,-0.8,-17.2,-1.3,13.6,5.1,5.5,.,.
Cc1cc(C(=O)COc2cccnc2[N+](=O)[O-])c(C)n1-c1ccccc1F,3.2,50.0,5.0,-12.9,36.6,-3.2,58.0,35.2
CC(C)(C)c1ccc(-n2ncc3c2CCCC3NC(=O)c2cnccn2)cc1 (configuration not stated),1.0,88.8*,-1.6,-71.9,-2.6,0.4,58.8,47.5
Cc1ccc(S(=O)(=O)NCc2ccccn2)c(C)c1C,-2.8,0.5,-9.0,-40.7,-19.7,4.4,.,.
Cc1cccc(-n2ncc3c2CCCC3NC(=O)c2ccc[n+]([O-])c2)c1C (configuration not stated),-15.6,-26.9,-0.7,-48.1,17.9,2.8,.,.
Cc1ccc(S(=O)(=O)N2[C@@H](c3ccc(F)cc3)C(C(=O)O)=C[C@H]2CC2CCCC2)cc1,2.2,-10.0,-6.9,-4.3,-3.9,.,.,.
O=C1NC(=O)C(CSc2ccccc2)(c2ccccc2)N1 (configuration not stated),.,-6.0,-6.2,.,.,.,.,.
Cn1ccnc1C(O)(c1ccccc1)c1nccn1C,2.9,-19.6,-5.0,14.6,8.3,3.0,.,.
CC(C)CCN1C(=O)c2ccccc2C1c1nnnn1-c1ccc2c(c1)OCCO2 (configuration not stated),.,0.7,-4.8,.,.,.,.,.
COc1ccccc1Nc1nc(NCc2ccco2)c2ccccc2n1,-5.7,9.5,-2.2,-31.2,-21.3,-0.1,.,.
C=CCNC(=S)N/N=C(\C)c1ccc(OC)cc1,-0.5,36.5,-3.5,-30.2,-12.2,4.7,.,.
Cc1ccc(NC(=O)c2ccccc2NS(=O)(=O)c2ccc(F)cc2)cc1S(=O)(=O)N1CCCCC1,-1.5,88.5*,-3.8,-21.2,-9.1,1.3,98.0*,91.8*
O=C1C2C3C=CC(C3)C2C(=O)N1c1ccc(Cc2ccncc2)cc1 (configuration not stated),8.4,52.3,-4.5,-44.7,5.2,2.7,12.1,33.8
SMILES,JMJD2C inh,NR2E3 ag-1,GalR3 antagonist,697 NFkB inh,Jurkat NFkB inh,NR2E3 ag-2,NR2E3 ag confirm,VP16 counter
CCOC(=O)c1c(NC(=O)/C=C/C(=O)O)sc(C)c1-c1ccc(C(C)(C)C)cc1,18.2,53.2,-4.5,32.4,-2.0,0.0,50.9,7.6
Cc1c(Br)c([N+](=O)[O-])nn1CC(=O)N(C)Cc1ccccc1,13.4,-17.7,-2.9,17.0,4.9,2.2,.,.
COc1cccc(C(=O)Nc2nnc(S(=O)(=O)N(C)Cc3ccc(F)cc3)s2)c1,-23.7,49.6,1.5,2.0,-2.7,0.9,41.0,18.8
O=C(Nc1cccc(S(=O)(=O)N2CCCCC2)c1)c1ccccc1NS(=O)(=O)c1ccc(F)cc1,3.6,85.5*,-5.5,-23.3,14.9,-1.2,98.0*,70.6*
Cc1ncc(C)c2c([N+](=O)[O-])cccc12,.,-23.0,-4.4,.,.,.,.,.
COCCN(Cc1cc2cc3c(cc2nc1Cl)OCO3)C(=O)Nc1ccc(F)cc1,25.2,52.4,-7.7,-35.8,15.1,-1.9,64.0,50.8
Cc1ccc(CNc2nc(NCc3ccccc3)nc3ccsc23)c(C)c1,.,74.1*,-10.0,.,.,.,67.7,45.1
COc1ccc(-c2oc3c(c2C#CC(C)(C)O)C(OC)CCC3)cc1 (configuration not stated),.,-15.7,-4.0,.,.,.,.,.
Cc1ccc(S(=O)(=O)N2[C@@H](c3ccc(F)cc3)C(C(=O)O)=CC[C@H]2c2ccc(C(C)C)cc2)cc1,-4.1,72.9*,-2.6,-26.9,-11.9,1.8,29.6,49.6
CN[C@H]1CCc2cc(OC)c(OC)c(OC)c2-c2ccc(N(C)CC(OC)OC)c(=O)cc21,93.3,-35.5,-6.5,-11.5,29.9,-4.3,.,.
OCC1OC(n2nc3ccccc3n2)C(O)C(O)C1O (configuration not stated),-9.2,-36.5,-4.8,1.9,-1.8,2.4,.,.
Cc1ccc(CNS(=O)(=O)c2ccc3c(c2)NC(=O)C(C)S3)cc1 (configuration not stated),9.3,52.6,-7.3,-9.9,10.8,1.0,45.6,45.5
Cc1cc(-c2nnc(SCC(=O)Nc3ccccc3C(F)(F)F)o2)c(C)n1-c1ccccc1,2.2,49.7,-2.0,-20.6,1.8,-1.1,29.4,-7.9
